Experimental data reported in ChEMBL document CHEMBL4020761, “Exploration of pyrrole derivatives to find an effective potassium-competitive acid blocker with moderately long-lasting suppression of gastric acid secretion” (Bioorg Med Chem, 2017).
Calls of active or inactive are those of the source. No cut-off for these calls is given here.

How the values were obtained:
[1] = Cytotoxicity against human HepG2 cells assessed as cellular ATP level at 100 uM after 1 day by ATPLite assay relative to control; format: cell-based; settings: read-out: Activity
[2] = Lipophilicity, log D of the compound at pH 7.4 by HPLC analysis; format: physicochemical; settings: buffer
How it was run: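 At pH 7.4, log D derived from HPLC retention time relative to standard compounds.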

[3] = molecular target: CYP3A4 (Homo sapiens, UniProt P08684); experiment: Inhibition of CYP3A4 (unknown origin) expressed in insect cells at 10 uM using testosterone as substrate after 15 mins by HPLC analysis relative to control; format: ADME; settings: recombinant CYP3A4 expressed in insect cells, probe testosterone
How it was run: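 Testosterone substrate at 100 μmol/L with 10 nmol/L insect-cell-expressed CYP3A4 and 10 μmol/L test compound, incubated 15 min at 37 °C. 6β-hydroxytestosterone quantified by HPLC with UV detection.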

[4] = Inhibition of H+/K+-ATPase in porcine stomach gastric mucosal microsomes assessed as reduction in inorganic phosphate production using ATP as substrate preincubated for 30 mins followed by ATP addition in presence of KCl at pH 6.5 by malachite green reagent based colorimetric assay; design: species or system Sus scrofa
[5] = Drug uptake in Sprague-Dawley rat stomach at 0.2 mg/kg, iv administered as cassette dose after 4 hrs by LC-MS/MS analysis; format: ADME, organism-based; settings: read-out: Drug uptake
How it was run: (§1)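 Fasted male Sprague-Dawley rats given compounds iv by cassette dosing at 0.2 mg/kg (as free base). Plasma and stomach sampled at 10 min, 1, 4 and 24 h. Plasma and 20% stomach homogenate in saline deproteinized with acetonitrile containing internal standard, then LC/MS/MS. AUC calculated for plasma and stomach. Values are averages of three rats.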

[6] = Plasma concentration in Sprague-Dawley rat at 0.2 mg/kg, iv administered as cassette dose after 1 hr by LC-MS/MS analysis; format: ADME, organism-based; how it was run: as §1
[7] = system: Rattus norvegicus; experiment: Inhibition of histamine-induced acid secretion in Jcl:Sprague-Dawley rat gastric at 1 mg/kg, iv pretreated for 3 mins after pylorus ligation followed by histamine.2HCl treatment measured after 3 hrs by titration method relative to control; format: functional
How it was run: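 Anesthetized rats dosed iv at 1 mg/kg. Total acid output over 3 h after histamine injection compared with vehicle-treated rats.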

[8] = Drug uptake in Sprague-Dawley rat stomach at 0.2 mg/kg, iv administered as cassette dose after 24 hrs by LC-MS/MS analysis; format: ADME, organism-based; settings: read-out: Drug uptake; how it was run: as §1
[9] = Plasma concentration in Sprague-Dawley rat at 0.2 mg/kg, iv administered as cassette dose after 10 mins by LC-MS/MS analysis; format: ADME, organism-based; how it was run: as §1
[10] = molecular target: hERG (KCNH2) (Homo sapiens, UniProt Q12809); experiment: Inhibition of human ERG expressed in HEK cells at 10 uM at -75 mV holding potential by Whole-cell voltage clamp assay relative to control; format: cell-based; settings: HEK cells expressing human ERG
[11] = AUC in Sprague-Dawley rat plasma at 0.2 mg/kg, iv administered as cassette dose by LC-MS/MS analysis; format: ADME, organism-based; how it was run: as §1
[12] = system: Stomach; experiment: AUC in Sprague-Dawley rat stomach at 0.2 mg/kg, iv administered as cassette dose by LC-MS/MS analysis; format: ADME, organism-based; settings: in vivo; how it was run: as §1
[13] = Drug uptake in Sprague-Dawley rat stomach at 0.2 mg/kg, iv administered as cassette dose after 10 mins by LC-MS/MS analysis; format: ADME, organism-based; settings: read-out: Drug uptake; how it was run: as §1
[14] = Drug uptake in Sprague-Dawley rat stomach at 0.2 mg/kg, iv administered as cassette dose after 1 hr by LC-MS/MS analysis; format: ADME, organism-based; settings: read-out: Drug uptake; how it was run: as §1
[15] = system: Rattus norvegicus; experiment: Inhibition of histamine-induced acid secretion in Jcl:Sprague-Dawley rat assessed as increase in pH of gastric perfusate at 1 mg/kg, iv pretreated for 3 mins after pylorus ligation followed by histamine.2HCl treatment measured after 3 hrs by glass electrode method; format: functional, organism-based
[16] = system: Rattus norvegicus; experiment: Inhibition of histamine-induced acid secretion in Jcl:Sprague-Dawley rat assessed as increase in pH of gastric perfusate at 1 mg/kg, iv pretreated for 3 mins after pylorus ligation followed by histamine.2HCl treatment measured after 180 to 300 mins by glass electrode method; format: functional, organism-based
[17] = system: Rattus norvegicus; experiment: Inhibition of histamine-induced acid secretion in Jcl:Sprague-Dawley rat assessed as pH of gastric perfusate at 1 mg/kg, iv pretreated for 3 mins after pylorus ligation followed by histamine.2HCl treatment measured after 3 hrs by glass electrode method (reference value: 2); format: functional

hERG (KCNH2), sequence (Q12809 whole entry): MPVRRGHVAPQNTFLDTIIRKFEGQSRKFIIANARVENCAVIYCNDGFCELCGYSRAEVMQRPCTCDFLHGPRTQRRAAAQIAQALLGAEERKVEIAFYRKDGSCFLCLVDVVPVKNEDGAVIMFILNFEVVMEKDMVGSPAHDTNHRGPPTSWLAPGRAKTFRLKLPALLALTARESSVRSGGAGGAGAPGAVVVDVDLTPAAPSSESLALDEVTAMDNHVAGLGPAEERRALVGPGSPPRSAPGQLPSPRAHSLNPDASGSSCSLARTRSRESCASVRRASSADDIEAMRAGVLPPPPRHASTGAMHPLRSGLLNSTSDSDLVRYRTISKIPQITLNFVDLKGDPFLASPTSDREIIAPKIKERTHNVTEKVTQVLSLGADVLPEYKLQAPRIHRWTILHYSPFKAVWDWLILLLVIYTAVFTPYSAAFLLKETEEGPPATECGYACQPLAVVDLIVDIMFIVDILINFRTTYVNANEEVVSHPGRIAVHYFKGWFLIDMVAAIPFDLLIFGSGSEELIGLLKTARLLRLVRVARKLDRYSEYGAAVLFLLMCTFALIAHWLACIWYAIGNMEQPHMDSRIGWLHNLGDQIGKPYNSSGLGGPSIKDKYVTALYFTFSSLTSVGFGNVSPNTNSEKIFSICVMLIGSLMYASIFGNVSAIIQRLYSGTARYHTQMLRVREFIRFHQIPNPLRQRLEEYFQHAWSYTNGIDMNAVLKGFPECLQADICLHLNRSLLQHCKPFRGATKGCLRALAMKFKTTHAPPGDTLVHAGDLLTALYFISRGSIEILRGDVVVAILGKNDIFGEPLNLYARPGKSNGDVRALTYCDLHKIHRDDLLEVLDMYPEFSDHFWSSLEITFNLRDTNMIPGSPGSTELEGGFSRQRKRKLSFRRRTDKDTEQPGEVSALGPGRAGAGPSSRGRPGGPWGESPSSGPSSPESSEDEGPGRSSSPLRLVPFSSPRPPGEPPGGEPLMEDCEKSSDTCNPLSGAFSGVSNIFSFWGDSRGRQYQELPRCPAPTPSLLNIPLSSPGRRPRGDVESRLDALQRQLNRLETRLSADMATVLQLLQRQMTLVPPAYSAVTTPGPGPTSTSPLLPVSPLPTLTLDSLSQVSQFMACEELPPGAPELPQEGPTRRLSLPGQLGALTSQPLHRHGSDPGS
CYP3A4, sequence (P08684 whole entry): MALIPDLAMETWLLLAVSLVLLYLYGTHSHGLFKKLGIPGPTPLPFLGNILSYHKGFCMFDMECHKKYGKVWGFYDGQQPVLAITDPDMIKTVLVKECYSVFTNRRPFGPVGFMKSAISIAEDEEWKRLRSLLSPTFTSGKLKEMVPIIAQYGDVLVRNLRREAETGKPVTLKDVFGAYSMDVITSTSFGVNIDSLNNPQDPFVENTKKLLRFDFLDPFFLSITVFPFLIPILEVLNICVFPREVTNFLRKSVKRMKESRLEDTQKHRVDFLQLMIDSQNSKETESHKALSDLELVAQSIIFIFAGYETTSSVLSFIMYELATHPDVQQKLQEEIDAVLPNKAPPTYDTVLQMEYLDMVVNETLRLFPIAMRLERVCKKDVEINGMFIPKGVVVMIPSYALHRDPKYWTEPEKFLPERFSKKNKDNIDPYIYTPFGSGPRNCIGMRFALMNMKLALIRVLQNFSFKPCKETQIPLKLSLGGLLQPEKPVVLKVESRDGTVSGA

SMILES | logD [2] | inhibition at 0.25 h, 10 µM [3] | IC50 [4] | concentration at 4 h [5] | concentration at 1 h [6] | concentration at 24 h [8] | concentration at 10 min [9] | AUC [11] | AUC [12] | concentration at 10 min [13] | concentration at 1 h [14] | viability at 24 h, 100 µM [1] | inhibition in vivo at 1 mg/kg [7] | inhibition at 10 µM [10] | inhibition [15] | inhibition [16] | pH [17]
CNCc1cn(S(=O)(=O)c2cccc(F)n2)c(-c2cccnc2F)c1F | 0.7 | 46% | 240 nM | – | – | – | – | – | – | – | – | 74% | – | – | – | – | –
CNCc1cn(S(=O)(=O)c2cc(OC)ccn2)c(-c2cccnc2F)c1F | 0.51 | 19% | 140 nM | 268 ng/g | 10.1 ng/mL | 8.8 ng/g | 37.2 ng/mL | 38 ng·h/mL | 4964 ng·h/g | 617 ng/g | 773 ng/g | 84.5% | 95% | 38.7% | – | – | –
CNCc1cc(-c2cccnc2F)n(S(=O)(=O)c2cccs2)c1 | – | – | 32 nM | 210 ng/g | 8.8 ng/mL | – | 20.8 ng/mL | 27 ng·h/mL | 3815 ng·h/g | 522 ng/g | 592 ng/g | – | 96% | – | – | – | –
CNCc1cn(S(=O)(=O)c2ccc(F)cn2)c(-c2cccnc2F)c1F | 0.42 | 21.7% | 100 nM | 347 ng/g | 5 ng/mL | – | 25 ng/mL | 22 ng·h/mL | 5179 ng·h/g | 369 ng/g | 526 ng/g | 86.5% | 87% | – | – | – | –
CNCc1cn(S(=O)(=O)c2cccnc2)c(-c2cccnc2F)c1F | – | 14.4% | 49 nM | 629 ng/g | 15 ng/mL | 130 ng/g | 51.5 ng/mL | 54 ng·h/mL | 10277 ng·h/g | 602 ng/g | 752 ng/g | – | 98% | – | – | – | –
CNCc1cn(S(=O)(=O)c2ccoc2)c(-c2cccnc2F)c1F | 0.45 | 12.8% | 60 nM | 194 ng/g | 11.5 ng/mL | – | 37.4 ng/mL | 41 ng·h/mL | 3865 ng·h/g | 635 ng/g | 688 ng/g | 100% | 95% | 44.5% | – | – | –
CNCc1cc(-c2cccnc2F)n(S(=O)(=O)c2ccsc2)c1 | – | 1.4% | 32 nM | 640 ng/g | 8.9 ng/mL | 41.7 ng/g | 23.5 ng/mL | 29 ng·h/mL | 9152 ng·h/g | 407 ng/g | 614 ng/g | – | 98% | – | – | – | –
CNCc1cn(S(=O)(=O)c2ncccc2C)c(-c2cccnc2F)c1F | 0.32 | 29% | 510 nM | – | – | – | – | – | – | – | – | 79.1% | 54% | – | – | – | –
CNCc1cn(S(=O)(=O)c2cncc(C)c2)c(-c2cccnc2F)c1F | 0.61 | 49.7% | 140 nM | – | – | – | – | – | – | – | – | 86.9% | 87% | – | – | – | –
CNCc1cn(S(=O)(=O)c2cccnc2Cl)c(-c2cccnc2F)c1F | 0.75 | 53.1% | 390 nM | 427 ng/g | 10.1 ng/mL | – | 28 ng/mL | 33 ng·h/mL | 6568 ng·h/g | 539 ng/g | 722 ng/g | 86.9% | – | – | – | – | –
CNCc1cn(S(=O)(=O)c2cncc(F)c2)c(-c2cccnc2F)c1F | 0.83 | 27% | 200 nM | 425 ng/g | 8.3 ng/mL | 38.3 ng/g | 43 ng/mL | 38 ng·h/mL | 6599 ng·h/g | 330 ng/g | 606 ng/g | 88.9% | 99% | 22.7% | – | inactive | >5

More lines, in order of falling IC50 [4], values ahead:

logD [2] | inhibition at 0.25 h, 10 µM [3] | IC50 [4] | concentration at 4 h [5] | concentration at 1 h [6] | concentration at 24 h [8] | concentration at 10 min [9] | AUC [11] | AUC [12] | concentration at 10 min [13] | concentration at 1 h [14] | SMILES | viability at 24 h, 100 µM [1] | inhibition in vivo at 1 mg/kg [7] | inhibition at 10 µM [10] | inhibition [15] | inhibition [16] | pH [17]
0.64 | 7.7% | 280 nM | 426 ng/g | 13.1 ng/mL | – | 54.2 ng/mL | 52 ng·h/mL | 6761 ng·h/g | 624 ng/g | 806 ng/g | CNCc1cn(S(=O)(=O)c2ccc(OC)cn2)c(-c2cccnc2F)c1F | 80% | 95% | 17.6% | – | – | –
0.71 | 22.9% | 210 nM | 527 ng/g | 10.3 ng/mL | 3.3 ng/g | 41.7 ng/mL | 41 ng·h/mL | 8550 ng·h/g | 1080 ng/g | 999 ng/g | CNCc1cn(S(=O)(=O)c2cccc(C)n2)c(-c2cccnc2F)c1F | 83.8% | 91% | 13.9% | – | – | –
– | 4.2% | 210 nM | 541 ng/g | 8.4 ng/mL | 19.6 ng/g | 37.1 ng/mL | 35 ng·h/mL | 7646 ng·h/g | 420 ng/g | 532 ng/g | CNCc1cc(-c2cccnc2F)n(S(=O)(=O)c2cccnc2)c1 | – | 96% | – | – | – | –
1.44 | 45.9% | 160 nM | – | – | – | – | – | – | – | – | CNCc1cn(S(=O)(=O)c2cncc(Cl)c2)c(-c2cccnc2F)c1F | 66.9% | – | – | – | – | –
1.03 | 55.8% | 150 nM | 971 ng/g | 14.9 ng/mL | 47.9 ng/g | 43.5 ng/mL | 50 ng·h/mL | 14434 ng·h/g | 773 ng/g | 1260 ng/g | CNCc1cn(S(=O)(=O)c2cccc(OC)n2)c(-c2cccnc2F)c1F | 69.8% | 98% | 82.3% | Active | – | –
0.43 | 40% | 120 nM | 251 ng/g | 8.4 ng/mL | – | 50.1 ng/mL | 41 ng·h/mL | 4248 ng·h/g | 360 ng/g | 618 ng/g | CNCc1cn(S(=O)(=O)c2cnccc2C)c(-c2cccnc2F)c1F | 90.9% | 98% | 28.2% | – | – | –
– | -9.7% | 120 nM | – | – | – | – | – | – | – | – | CNCc1cc(-c2cccnc2F)n(S(=O)(=O)c2ccccn2)c1 | – | 81% | – | – | – | –
0.2 | 5.6% | 79 nM | 254 ng/g | 6.5 ng/mL | – | 26.5 ng/mL | 26 ng·h/mL | 4566 ng·h/g | 592 ng/g | 706 ng/g | CNCc1cn(S(=O)(=O)c2ccco2)c(-c2cccnc2F)c1F | 90.8% | 75% | 28.7% | – | – | –
0.54 | 20.5% | 72 nM | 827 ng/g | 12.2 ng/mL | 17.4 ng/g | 36.6 ng/mL | 42 ng·h/mL | 11717 ng·h/g | 412 ng/g | 955 ng/g | CNCc1cn(S(=O)(=O)c2cccs2)c(-c2cccnc2F)c1F | 77.5% | 98% | 56.1% | – | – | –
